Each structure is given as a SMILES string.

These results are taken from PMC5644278 (Alzheimer's & Dementia : Translational Research & Clinical …, 2016).

In data set [1] the test system is healthy male subjects. The experiment in a line: Treatment emergent adverse events, single dose study. It is filed as in vivo, human. The conditions noted are these: donepezil 10 mg oral.
In data set [2] the test system is healthy male subjects. Description: Adaptive tracking. It is filed as in vivo, human. The settings on record: donepezil 10 mg oral; healthy elderly males. The gist of the method:
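Healthy males got one intranasal spray dose in a double-dummy design with oral capsules: 11 mg for young subjects, 22 or 33 mg for elderly subjects, 6 per dose, with age-matched nasal placebo. NeuroCart tests were run twice before dosing, then at 1, 2, 3, 4, 5, 6, 8 and 10 h after, in a quiet room, one subject per session. Analysis was mixed-model ANOVA: treatment, time and treatment×time fixed, subject random, baseline as covariate.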

`COc1cc2c(cc1OC)C(=O)C(CC1CCN(Cc3ccccc3)CC1)C2` (stereo not shown) [donepezil, reference compound]: the “Nausea, incidence” value with healthy male subjects [1] (healthy elderly males) was found to be 16.7%. In addition, in the data set with healthy male subjects [1] (healthy elderly subjects), the “Diarrhea, incidence” value is listed as 33.3% and the “Vomiting, incidence” value amounted to 16.7%. Moreover, the “adaptive tracking compared with placebo (in words)” value in the data set with healthy male subjects [2] is “improvement”.
